Reference: ChEMBL document CHEMBL1132709, “Novel cyclopropapyrroloindole derivative (AT-3510) bearing methoxycarbonyl and trifluoromethyl groups” (J Med Chem, 1999)
Values after ≈ are worked out from the molar mass of the structure shown.

Key:
[1] = Ratio between max dose within 10% body weight loss and tumor growth inhibition; assay type: functional
In short: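 Ratio of maximum dose within 10% body weight loss to the dose giving 50% tumor growth inhibition, in sc Colon 26-bearing mice dosed iv.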

HeLa = test: Concentration required to inhibit the growth of HeLaS3 human uterine cervix carcinoma cells by 50%; assay type: functional, cell-based
Mus musculus [2] = test: In vivo antitumor activity (0.5 mg/Kg) is the measure of tumor growth inhibition of colon 26 murine […] cells.; assay type: functional
In short: (§1)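 Colon 26 cells (10^6/mouse) inoculated sc into male CDF1 mice on day 0; drug given iv on day 7. Read-out is percentage tumor growth inhibition versus the untreated group.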

Mus musculus [3] = test: In vivo concentration required to inhibit the Colon 26 murine […] cell growth by 50%; assay type: functional
Mus musculus [4] = test: In vivo antitumor activity is the measure of tumor growth inhibition of Colon 26 murine […] cells.; assay type: functional
In short: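 Colon 26 cells (10^6/mouse) inoculated sc into male CDF1 mice on day 0; single iv dose on day 7. Tumor growth inhibition expressed as percentage versus untreated group.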

Mus musculus [5] = test: In vivo antitumor activity (0.25 mg/Kg) is the measure of increase in life span of mice bearing P388 murine leukemia cells; 2/2 cured mice (>60-day survivors); assay type: functional, organism-based
Mus musculus [6] = test: In vivo antitumor activity (9.81 mg/kg) is the measure of tumor growth inhibition of human tumor xenograft DLD-1 (colon) implanted sc in mice.; assay type: functional, organism-based
In short: (§2)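 Tumor fragments (2–3 mm3) implanted sc into female BALB/cA Jcl-nu mice on day 0. A single iv dose was given once tumor volume reached about 100 mm3. Read-out is percentage of maximum tumor growth inhibition versus the untreated group.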

Mus musculus [7] = test: In vivo antitumor activity (9.81 mg/kg) is the measure of tumor growth inhibition of human tumor xenograft WiDr (colon) implanted sc in mice.; assay type: functional, organism-based; in short: as §2
Mus musculus [8] = test: In vivo antitumor activity (9.81 mg/kg) is the measure of tumor growth inhibition of human tumor xenograft HCT116 (colon) implanted sc in mice.; assay type: functional, organism-based; in short: as §2
Mus musculus [9] = test: In vivo antitumor activity (9.81 mg/kg) is the measure of tumor growth inhibition of human tumor xenograft NUGC-3 (stomach) implanted sc in mice.; assay type: functional, organism-based; in short: as §2
P338 = test: In vitro concentration required to inhibit the growth of […] murine leukemia cells by 50%; assay type: functional, cell-based; details: Mus musculus
Mus musculus [10] = test: In vivo antitumor activity (0.25 mg/Kg) is the measure of tumor growth inhibition of colon 26 murine […] cells.; assay type: functional; in short: as §1

COC(=O)c1c(C(F)(F)F)[nH]c2c1[C@@]13C[C@@H]1CN(C(=O)c1cc4cc(NC(=O)c5cc6ccccc6o5)ccc4[nH]1)C3=CC2=O
Ratio [1]: 4.3

COC(=O)c1c(C(F)(F)F)[nH]c2c(O)cc3c(c12)[C@H](CCl)CN3C(=O)c1cc2cc(OC)c(OC)c(OC)c2o1 (racemic)
IC50 (HeLa): 0.12 ng/mL (≈ 0.206 nM) | TGI (Mus musculus [2]): 75%

COC(=O)c1c(C(F)(F)F)[nH]c2c(O)cc3c(c12)[C@H](CCl)CN3C(=O)c1cc2cc(NC(=O)c3cnc4ccccc4c3)ccc2[nH]1 (racemic)
IC50 (HeLa): 1.5 ng/mL (≈ 2.27 nM) | TGI (Mus musculus [2]): 84%

COC(=O)c1c(C(F)(F)F)[nH]c2c(OC(=O)N3CCN(C)CC3)cc3c(c12)[C@H](CCl)CN3C(=O)c1cc2cc(NC(=O)c3cc4ccc(OC)cc4o3)ccc2[nH]1
Ratio [1]: 4.6 | TGI50 (Mus musculus [3]): 0.108 mg/kg | TGI (Mus musculus [4]): 89%

COC(=O)c1c(C(F)(F)F)[nH]c2c1[C@@]13C[C@@H]1CN(C(=O)c1cc4cc(NC(=O)c5cc6ccccc6o5)ccc4[nH]1)C3=CC2=O (racemic) [listing 1 of 2 here]
ILS (Mus musculus [5]): 2/2 cured mice (>60-day survivors)

CISPLATIN
TGI (Mus musculus [6]): 25% | TGI (Mus musculus [7]): 44% | TGI (Mus musculus [8]): 34% | TGI (Mus musculus [9]): 87%

COC(=O)c1[nH]c2c(c1C(=O)OC)[C@@]13C[C@@H]1CN(C(=O)c1cc4cc(NC(=O)c5cc6ccccc6o5)ccc4[nH]1)C3=CC2=O (racemic)
IC50 (P338): 0.66 ng/mL (≈ 1.09 nM)

COC(=O)c1c(C(F)(F)F)[nH]c2c(O)cc3c(c12)[C@H](CCl)CN3C(=O)c1cc2cc(NC(=O)c3cc4cc(OC)ccc4cn3)ccc2[nH]1 (racemic)
IC50 (HeLa): 0.18 ng/mL (≈ 0.26 nM) | TGI (Mus musculus [10]): 90%

COC(=O)c1c(C(F)(F)F)[nH]c2c1[C@@]13C[C@@H]1CN(C(=O)c1cc4cc(OC)c(OC)c(OC)c4[nH]1)C3=CC2=O (racemic)
IC50 (P338): 0.24 ng/mL (≈ 0.44 nM)

COC(=O)c1c(C(F)(F)F)[nH]c2c(OC(=O)N3CCN(C)CC3)cc3c(c12)[C@H](CCl)CN3C(=O)c1cc2cc(NC(=O)c3cc4c(OC)c(OC)c(OC)cc4cn3)ccc2[nH]1
Ratio [1]: 3.9 | TGI50 (Mus musculus [3]): 0.13 mg/kg | TGI (Mus musculus [4]): 89%

COC(=O)c1[nH]c2c(c1C(=O)OC)[C@@]13C[C@@H]1CN(C(=O)c1cc4cc(NC(=O)c5cc6ccccc6[nH]5)ccc4[nH]1)C3=CC2=O (racemic)
IC50 (P338): 0.31 ng/mL (≈ 0.514 nM)

COC(=O)c1c(C(F)(F)F)[nH]c2c(OC(=O)N3CCN(C)CC3)cc3c(c12)[C@H](CBr)CN3C(=O)c1cc2cc(OC)c(OC)c(OC)c2[nH]1
Ratio [1]: 11.7

COC(=O)c1c(C(F)(F)F)[nH]c2c(O)cc3c(c12)[C@H](CCl)CN3C(=O)c1cc2cc(NC(=O)c3cc4c(OC)cccc4o3)ccc2[nH]1 (racemic)
IC50 (HeLa): 0.87 ng/mL (≈ 1.28 nM) | TGI (Mus musculus [2]): 83%

COC(=O)c1c(C(F)(F)F)[nH]c2c1[C@@]13C[C@@H]1CN(C(=O)c1cc4cc(NC(=O)c5cc6ccccc6o5)ccc4[nH]1)C3=CC2=O (racemic) [listing 2 of 2 here]
IC50 (P338): 0.53 ng/mL (≈ 0.862 nM)

COC(=O)c1c(C(F)(F)F)[nH]c2c1[C@@]13C[C@@H]1CN(C(=O)c1cc4cc(OC)ccc4[nH]1)C3=CC2=O (racemic)
IC50 (P338): 0.23 ng/mL (≈ 0.474 nM)

COC(=O)c1c(C(F)(F)F)[nH]c2c(O)cc3c(c12)[C@H](CCl)CN3C(=O)c1cc2cc(NC(=O)c3cc4ccccc4o3)ccc2[nH]1 (racemic)
IC50 (HeLa): 0.53 ng/mL (≈ 0.814 nM) | TGI (Mus musculus [2]): 85%
